pIC50: −log10 of the molar value.
What was measured:
[1] = target: SWI/SNF-related matrix-associated actin-dependent regulator of chromatin subfamily A member 4 (Homo sapiens) (UniProt P51532); test: Binding affinity to BRG1 (unknown origin) assessed as increase in protein melting temperature at 50 umol by real-time PCR system based thermal shift assay
In short: (§1)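 Bromodomain proteins in 10 mmol HEPES pH 7.5, 500 mmol NaCl at 75 μg/mL final; compound at 50 µmol final; SYPRO Orange probe at 1:1000. Four replicates per protein mixture. Melt curve read on a real-time PCR instrument, heating 25 °C to 99 °C at 1 °C/min under continuous fluorescence reading; binding taken as the rise in protein melting temperature.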

[2] = target: T1, Bromodomain-containing protein 4 (Homo sapiens, UniProt O60885)
[3] = target: Histone acetyltransferase p300 (Homo sapiens) (UniProt Q09472); test: Binding affinity to EP300 (unknown origin) assessed as increase in protein melting temperature at 50 umol by real-time PCR system based thermal shift assay; in short: as §1
Chain of Histone acetyltransferase p300 (Homo sapiens) (Q09472 whole entry): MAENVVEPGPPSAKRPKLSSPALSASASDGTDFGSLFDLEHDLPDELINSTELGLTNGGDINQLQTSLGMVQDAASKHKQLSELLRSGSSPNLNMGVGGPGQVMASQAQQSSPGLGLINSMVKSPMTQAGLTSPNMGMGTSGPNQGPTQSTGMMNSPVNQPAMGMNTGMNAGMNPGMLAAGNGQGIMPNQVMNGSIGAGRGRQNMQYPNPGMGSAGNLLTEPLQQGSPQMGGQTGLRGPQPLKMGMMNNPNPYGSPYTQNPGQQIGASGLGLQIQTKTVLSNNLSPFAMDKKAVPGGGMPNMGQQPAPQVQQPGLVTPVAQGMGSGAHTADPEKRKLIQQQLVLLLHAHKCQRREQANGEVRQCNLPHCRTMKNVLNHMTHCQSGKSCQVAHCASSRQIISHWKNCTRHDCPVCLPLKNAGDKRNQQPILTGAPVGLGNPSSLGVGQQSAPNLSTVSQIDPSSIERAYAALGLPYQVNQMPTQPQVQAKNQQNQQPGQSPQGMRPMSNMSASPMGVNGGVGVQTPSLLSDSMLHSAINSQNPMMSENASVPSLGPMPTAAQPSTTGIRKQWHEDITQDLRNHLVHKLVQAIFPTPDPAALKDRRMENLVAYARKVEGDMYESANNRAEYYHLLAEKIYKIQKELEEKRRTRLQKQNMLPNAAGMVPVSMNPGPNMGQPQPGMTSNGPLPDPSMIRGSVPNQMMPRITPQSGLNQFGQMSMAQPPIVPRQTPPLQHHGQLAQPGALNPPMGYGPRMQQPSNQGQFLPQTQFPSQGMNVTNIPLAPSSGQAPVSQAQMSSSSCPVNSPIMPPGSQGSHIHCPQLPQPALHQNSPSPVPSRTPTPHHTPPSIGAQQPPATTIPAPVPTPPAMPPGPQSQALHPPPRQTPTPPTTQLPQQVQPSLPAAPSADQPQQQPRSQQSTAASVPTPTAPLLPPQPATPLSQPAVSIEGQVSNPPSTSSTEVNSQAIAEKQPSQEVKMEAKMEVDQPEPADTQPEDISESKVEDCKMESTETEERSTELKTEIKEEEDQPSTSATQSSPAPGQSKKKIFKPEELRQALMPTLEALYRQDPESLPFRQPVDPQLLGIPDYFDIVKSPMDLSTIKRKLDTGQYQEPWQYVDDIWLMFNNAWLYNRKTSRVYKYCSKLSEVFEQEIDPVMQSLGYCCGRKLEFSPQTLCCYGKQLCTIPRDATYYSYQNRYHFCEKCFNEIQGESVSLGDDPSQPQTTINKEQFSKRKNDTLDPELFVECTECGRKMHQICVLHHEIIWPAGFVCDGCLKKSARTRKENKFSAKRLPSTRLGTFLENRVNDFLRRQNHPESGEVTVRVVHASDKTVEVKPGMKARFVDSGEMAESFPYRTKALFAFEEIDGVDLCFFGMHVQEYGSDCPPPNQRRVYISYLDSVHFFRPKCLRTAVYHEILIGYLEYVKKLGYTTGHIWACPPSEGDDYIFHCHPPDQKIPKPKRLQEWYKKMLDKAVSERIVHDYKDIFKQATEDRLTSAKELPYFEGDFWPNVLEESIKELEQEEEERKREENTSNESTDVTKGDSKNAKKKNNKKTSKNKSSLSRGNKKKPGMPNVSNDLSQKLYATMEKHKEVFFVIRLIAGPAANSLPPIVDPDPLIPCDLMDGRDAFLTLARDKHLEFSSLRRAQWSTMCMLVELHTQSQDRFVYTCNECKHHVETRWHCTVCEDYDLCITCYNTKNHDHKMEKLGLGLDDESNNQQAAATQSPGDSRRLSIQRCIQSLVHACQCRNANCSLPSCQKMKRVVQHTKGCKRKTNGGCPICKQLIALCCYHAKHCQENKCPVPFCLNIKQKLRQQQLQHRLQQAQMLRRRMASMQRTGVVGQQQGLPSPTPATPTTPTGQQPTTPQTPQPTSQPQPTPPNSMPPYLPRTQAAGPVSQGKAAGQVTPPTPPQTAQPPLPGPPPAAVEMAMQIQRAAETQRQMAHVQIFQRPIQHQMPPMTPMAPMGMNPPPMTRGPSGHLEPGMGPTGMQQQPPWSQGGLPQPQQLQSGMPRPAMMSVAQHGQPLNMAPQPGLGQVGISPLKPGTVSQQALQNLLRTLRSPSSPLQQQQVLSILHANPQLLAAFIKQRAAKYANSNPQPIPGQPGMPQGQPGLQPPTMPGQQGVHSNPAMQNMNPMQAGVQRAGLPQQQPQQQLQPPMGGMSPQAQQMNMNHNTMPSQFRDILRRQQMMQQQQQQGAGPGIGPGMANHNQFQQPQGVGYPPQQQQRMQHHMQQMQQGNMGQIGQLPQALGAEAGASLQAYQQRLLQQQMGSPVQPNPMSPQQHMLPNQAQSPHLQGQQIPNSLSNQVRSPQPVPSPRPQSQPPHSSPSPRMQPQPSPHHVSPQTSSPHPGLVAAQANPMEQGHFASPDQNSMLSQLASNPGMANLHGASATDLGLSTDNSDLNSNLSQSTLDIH

[4] = target: T1, Bromodomain-containing protein 4; test: Inhibition of BRD4(1) (unknown origin) incubated for 4 hrs by (+)-JQ1 fluorescent ligand based fluorescence anisotrophy
MV4-11 = test: Growth inhibition of human MV4-11 cells after 72 hrs by CellTiter-Glo luminescent cell viability assay; conditions: MV4-11, 72 h
[5] = target: T2, ATPase family AAA domain-containing protein 2 (Homo sapiens) (UniProt Q6PL18); test: Binding affinity to ATAD2 (unknown origin) assessed as increase in protein melting temperature at 50 umol by real-time PCR system based thermal shift assay; in short: as §1
T2 sequence (whole entry): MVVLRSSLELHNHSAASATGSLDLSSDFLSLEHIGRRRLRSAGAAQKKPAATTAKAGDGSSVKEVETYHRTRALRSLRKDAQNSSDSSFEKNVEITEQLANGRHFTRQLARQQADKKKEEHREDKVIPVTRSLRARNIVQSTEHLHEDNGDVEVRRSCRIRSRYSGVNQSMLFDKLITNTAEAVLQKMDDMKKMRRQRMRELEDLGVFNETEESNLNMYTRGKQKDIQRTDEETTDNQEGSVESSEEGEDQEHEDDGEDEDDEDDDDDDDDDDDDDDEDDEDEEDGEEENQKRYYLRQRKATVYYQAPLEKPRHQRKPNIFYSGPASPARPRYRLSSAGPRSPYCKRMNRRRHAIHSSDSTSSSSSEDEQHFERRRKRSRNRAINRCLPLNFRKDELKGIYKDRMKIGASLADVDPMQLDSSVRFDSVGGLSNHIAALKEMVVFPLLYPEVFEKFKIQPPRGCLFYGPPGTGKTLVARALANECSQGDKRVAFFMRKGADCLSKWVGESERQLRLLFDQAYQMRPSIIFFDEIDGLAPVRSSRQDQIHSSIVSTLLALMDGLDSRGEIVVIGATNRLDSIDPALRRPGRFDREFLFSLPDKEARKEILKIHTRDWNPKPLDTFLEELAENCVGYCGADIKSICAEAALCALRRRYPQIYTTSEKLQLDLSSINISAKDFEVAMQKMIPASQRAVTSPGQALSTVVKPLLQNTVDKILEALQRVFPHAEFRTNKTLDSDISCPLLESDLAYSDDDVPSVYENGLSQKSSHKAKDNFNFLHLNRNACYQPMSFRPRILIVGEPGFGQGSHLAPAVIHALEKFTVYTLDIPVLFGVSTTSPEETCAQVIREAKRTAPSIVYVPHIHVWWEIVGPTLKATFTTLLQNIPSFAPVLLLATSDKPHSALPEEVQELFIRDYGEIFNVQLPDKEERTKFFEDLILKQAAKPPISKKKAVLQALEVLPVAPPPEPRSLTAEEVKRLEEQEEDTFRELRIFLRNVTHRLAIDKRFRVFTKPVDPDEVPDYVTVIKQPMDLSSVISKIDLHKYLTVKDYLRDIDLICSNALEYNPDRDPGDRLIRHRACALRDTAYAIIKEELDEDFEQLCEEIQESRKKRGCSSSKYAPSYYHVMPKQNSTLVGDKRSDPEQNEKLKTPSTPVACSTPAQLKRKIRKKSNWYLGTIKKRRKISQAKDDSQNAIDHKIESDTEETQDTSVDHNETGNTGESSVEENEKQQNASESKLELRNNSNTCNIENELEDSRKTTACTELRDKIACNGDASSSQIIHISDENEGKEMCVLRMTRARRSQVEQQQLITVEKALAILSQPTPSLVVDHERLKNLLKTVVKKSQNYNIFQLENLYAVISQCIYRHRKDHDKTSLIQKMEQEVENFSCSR

HT-29 = test: Growth inhibition of human HT-29 cells after 72 hrs by SRB assay; format: functional, cell-based; conditions: HT-29, 72 h
In short: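 HT-29 cells are grown in McCoy's 5A with 10% FBS at 37 °C, 5% CO2. DMSO stocks (0.01 mol/L) are diluted in normal saline just before use. Cells are treated in triplicate with gradient concentrations for 72 h at 37 °C.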

[6] = Stability in human liver microsomes assessed as clearance at 1 uM pre-incubated for 5 mins followed by NADPH addition and measured after 5 to 30 mins post NADPH addition by LC/MS/MS method; format: ADME; conditions: read-out: CLH
In short: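 Human liver microsomes (0.5 mg/mL) preincubated with 1 µM compound for 5 min at 37 °C in 0.1 M phosphate pH 7.4 with 1 mmol EDTA and 5 mmol MgCl2. Started with 1 mmol NADPH; sampled at 0, 5, 10 and 30 min. Quenched with equal volume of cold acetonitrile, vortexed, and centrifuged at 10,000 × g.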

[7] = target: Bromodomain-containing protein 2 (Homo sapiens) (UniProt P25440); test: Binding affinity to BRD2(1) (unknown origin) assessed as increase in protein melting temperature at 50 umol by real-time PCR system based thermal shift assay; in short: as §1
Chain of Bromodomain-containing protein 2 (Homo sapiens) (P25440 whole entry, looked up): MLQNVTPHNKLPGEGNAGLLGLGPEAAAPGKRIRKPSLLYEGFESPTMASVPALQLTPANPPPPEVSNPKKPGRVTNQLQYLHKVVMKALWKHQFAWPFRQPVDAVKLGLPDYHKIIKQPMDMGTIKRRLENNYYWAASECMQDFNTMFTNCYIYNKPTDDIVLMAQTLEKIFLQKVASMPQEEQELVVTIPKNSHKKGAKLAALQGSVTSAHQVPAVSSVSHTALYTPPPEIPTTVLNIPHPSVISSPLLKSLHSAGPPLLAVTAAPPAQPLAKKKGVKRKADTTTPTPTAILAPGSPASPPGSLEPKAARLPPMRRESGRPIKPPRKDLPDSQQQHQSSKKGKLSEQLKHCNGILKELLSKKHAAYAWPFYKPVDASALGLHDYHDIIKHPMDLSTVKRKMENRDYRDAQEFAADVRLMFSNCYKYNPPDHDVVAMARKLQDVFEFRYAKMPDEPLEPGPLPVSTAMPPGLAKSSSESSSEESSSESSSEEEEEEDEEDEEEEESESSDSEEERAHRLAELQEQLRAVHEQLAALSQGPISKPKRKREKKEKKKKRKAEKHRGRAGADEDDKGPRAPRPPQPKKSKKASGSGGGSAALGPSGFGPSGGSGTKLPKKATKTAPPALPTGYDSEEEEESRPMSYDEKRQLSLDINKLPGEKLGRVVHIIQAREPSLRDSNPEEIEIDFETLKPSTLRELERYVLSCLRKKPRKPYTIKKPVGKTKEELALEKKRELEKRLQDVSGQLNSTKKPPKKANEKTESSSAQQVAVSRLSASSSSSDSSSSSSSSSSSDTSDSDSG

CYP3A4 [8] = target: T3, CYP3A4 (Homo sapiens, UniProt P08684); test: Inhibition of CYP3A4 in human liver microsomes at 10 uM preincubated for 5 mins before NADPH addition and measured after 20 mins post NADPH addition; format: ADME
T3 sequence (P08684 whole entry): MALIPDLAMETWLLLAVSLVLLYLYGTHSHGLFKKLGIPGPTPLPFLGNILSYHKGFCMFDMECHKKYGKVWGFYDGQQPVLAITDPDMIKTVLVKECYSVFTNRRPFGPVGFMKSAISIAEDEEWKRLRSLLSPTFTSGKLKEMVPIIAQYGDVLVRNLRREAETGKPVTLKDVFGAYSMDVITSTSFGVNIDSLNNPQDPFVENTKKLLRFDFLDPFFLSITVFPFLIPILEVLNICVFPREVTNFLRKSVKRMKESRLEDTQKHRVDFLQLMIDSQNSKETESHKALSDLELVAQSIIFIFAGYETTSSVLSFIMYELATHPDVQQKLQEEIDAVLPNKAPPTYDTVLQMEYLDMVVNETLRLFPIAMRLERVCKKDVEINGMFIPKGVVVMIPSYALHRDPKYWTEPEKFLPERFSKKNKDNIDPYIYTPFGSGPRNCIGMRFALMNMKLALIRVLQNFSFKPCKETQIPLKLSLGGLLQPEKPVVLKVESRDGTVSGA

CYP2C19 = CYP2C19 (Homo sapiens, UniProt P33261); test: Inhibition of CYP2C19 in human liver microsomes at 10 uM using mephenytoin substrate preincubated for 5 mins before NADPH addition and measured after 20 mins post NADPH addition; format: ADME; conditions: probe mephenytoin
Chain of CYP2C19 (P33261 whole entry): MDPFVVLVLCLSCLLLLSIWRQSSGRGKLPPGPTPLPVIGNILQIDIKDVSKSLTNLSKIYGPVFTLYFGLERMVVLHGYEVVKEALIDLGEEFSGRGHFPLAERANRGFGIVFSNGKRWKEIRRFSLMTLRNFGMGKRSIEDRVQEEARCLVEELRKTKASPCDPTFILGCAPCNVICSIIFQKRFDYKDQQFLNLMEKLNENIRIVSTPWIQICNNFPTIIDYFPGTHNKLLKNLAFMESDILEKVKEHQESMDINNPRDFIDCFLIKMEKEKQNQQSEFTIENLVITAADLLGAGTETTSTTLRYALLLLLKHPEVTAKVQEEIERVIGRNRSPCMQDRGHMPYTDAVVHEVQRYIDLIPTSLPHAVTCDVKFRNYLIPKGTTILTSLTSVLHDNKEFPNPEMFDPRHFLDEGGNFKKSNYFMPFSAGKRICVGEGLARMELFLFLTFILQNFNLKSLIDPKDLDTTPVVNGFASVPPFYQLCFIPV
In short: (§2)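 Human liver microsomes 0.2 mg/mL, 1 mmol NADPH, 100 mmol phosphate pH 7.4, probe cocktail (10 μM midazolam, 100 μM testosterone, 10 μM dextromethorphan, 20 μM diclofenac, 100 μM phenacetin, 100 μM mephenytoin), test compound 10 μM or PBS; organic solvent <1%. 5 min preincubation at 37 °C, NADPH-generating system start, 20 min reaction; inhibition from metabolite formation relative to PBS.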

[9] = Growth inhibition of human MM1S cells after 72 hrs by CellTiter-Glo luminescent cell viability assay; conditions: MM1.S
CYP3A4 [10] = target: T3, CYP3A4; test: Inhibition of CYP3A4 in human liver microsomes at 10 uM using midazolam substrate preincubated for 5 mins before NADPH addition and measured after 20 mins post NADPH addition; format: ADME; conditions: probe midazolam; in short: as §2

| SMILES | ΔTm [1] | ΔTm [2] | ΔTm [3] | pIC50 [4] | pIC50 (MV4-11) | ΔTm [5] | pIC50 (HT-29) | microsomal CLint at 1 µM [6] | ΔTm [7] | inhibition at 20 min, 10 µM (CYP3A4 [8]) | inhibition at 20 min, 10 µM (CYP2C19) | pIC50 [9] | inhibition at 20 min, 10 µM (CYP3A4 [10]) |
| --- | --- | --- | --- | --- | --- | --- | --- | --- | --- | --- | --- | --- | --- |
| O=C(Nc1cc(-c2csc(=O)[nH]2)cc(S(=O)(=O)NC2CCCC2)c1)C1CC1 | 1.03 °C | 8.48 °C | -0.54 °C | 7.22 | 6.64 | 3.55 °C | 5.24 | 74 µL/min/mg | 5.63 °C | 21% | 32% | 5.98 | 14% |
| Cc1c(Br)cc(-c2csc(=O)[nH]2)cc1S(=O)(=O)NC1CCCC1 | 0.94 °C | 9.22 °C | -1.01 °C | 7.22 | 6.85 | 3.42 °C | 5.26 | 84 µL/min/mg | 5.92 °C | 53% | 28% | 6.00 | 42% |
| Cc1c(N)cc(-c2csc(=O)[nH]2)cc1S(=O)(=O)NC1CCCC1 | 0.57 °C | 7.25 °C | 0.19 °C | 6.85 | 6.74 | 2.7 °C | 6.07 | 66 µL/min/mg | 5.04 °C | 46% | 3% | 6.24 | 42% |
| Nc1ccc(-c2csc(=O)[nH]2)cc1S(=O)(=O)NC1CCCC1 | 0.39 °C | 7.76 °C | -0.08 °C | 6.92 | 6.54 | 3.28 °C | 5.48 | 20 µL/min/mg | 4.06 °C | 82% | 57% | 6.10 | 70% |
| Cc1ccc(-c2csc(=O)[nH]2)cc1S(=O)(=O)NC1CCCC1 | 0.69 °C | 6.3 °C | -0.17 °C | 6.66 | 6.34 | 1.44 °C | 5.40 | 128 µL/min/mg | 3.47 °C | 68% | 45% | 5.72 | 62% |
| COc1ccc(-c2csc(=O)[nH]2)cc1S(=O)(=O)NC1CCCC1 | 0.41 °C | 5.19 °C | 0.49 °C | 6.12 | 6.26 | 1.36 °C | 5.41 | 56 µL/min/mg | 2.82 °C | 30% | 26% | 5.62 | 20% |
